Key:
Type in all cases: ADME, cell-based
Settings in all cases: 0.5 h
9L [1] = test: Drug uptake in rat 9L cells assessed as intracellular accumulation after 30 mins measured per 5 x 10^5 cells by gamma-counter
How it was run: (§1)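 9L cells were grown in DMEM with 10% FCS and penicillin/streptomycin, then trypsinized and washed twice in HBSS. About 5 × 10^5 cells received 5 µCi tracer in amino acid-free HBSS for 30 min at 37 °C, without or with 10 mM BCH (L-type inhibitor). Cells were centrifuged and rinsed twice with ice-cold HBSS, then gamma-counted with decay correction. Uptake expressed as % of standard per 5 × 10^5 cells. Triplicates, 1-way ANOVA.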

9L [2] = test: Drug uptake in rat 9L cells assessed as intracellular accumulation after 30 mins measured per 5 x 10^5 cells by gamma-counter in presence of 2-aminobicyclo[2.2.1]-heptane-2-carboxylic acid; how it was run: as §1
9L [3] = test: Drug uptake in rat 9L cells assessed as intracellular accumulation after 30 mins measured per 5 x 10^5 cells by gamma-counter in presence of alanine-cysteine-serine
How it was run: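 9L rat gliosarcoma cells were grown in DMEM with 10% fetal calf serum and penicillin/streptomycin at 37 °C under 5% CO2, trypsinized and washed in HBSS. About 5 × 10^5 cells were incubated with 5 µCi tracer in amino-acid-free HBSS with 10 mM ACS (equimolar Ala/Cys/Ser) for 30 min at 37 °C, run in triplicate. Cells were centrifuged and rinsed twice with ice-cold HBSS, then gamma counted with decay correction. Results are % of standard per 5 × 10^5 cells.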

Drug uptake (9L [1]): 12.3 %ID | Drug uptake (9L [2]): 2.9 %ID | Drug uptake (9L [3]): 0.18 %ID
Compound: N[C@]1(C(=O)O)C[C@@H]([18F])C1 [FLUCICLOVINE F18]
